The structures appear in SMILES notation.

Holding throughout (format): functional, cell-based
In one experiment the test system is HepG2. Kind of experiment: Cytotoxicity against human HepG2 cells after 72 hrs by crystal violet staining based microplate reader analysis. The settings on record: HepG2, 72 h. The method in brief:
(§1)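 ATCC HepG2 and MDA-MB-231 cells grown in DMEM with 10% FBS and no antibiotics. Medium was changed at 50–60% confluence (24–48 h post-plating), then cells were exposed for 72 h. Fixation used 1% glutaraldehyde in PBS for 15 min, followed by 0.02% aqueous crystal violet for 30 min. After a PBS wash and 70% EtOH solubilization, absorbance was read at 570 nm (ref 405 nm). IC50 derived; Taxol was the positive control.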

The subject of a further experiment is MDA-MB-231. Kind of experiment: Cytotoxicity against human MDA-MB-231 cells after 72 hrs by crystal violet staining based microplate reader analysis. To be noted: MDA-MB-231, 72 h. In a few lines:
as §1

Another experiment relates to A549. Kind of experiment: Cytotoxicity against human A549 cells after 72 hrs by crystal violet staining based microplate reader analysis. To be noted: A549, 72 h. The method in brief:
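At 50–60% confluence (24–48 h after plating), medium was refreshed before a 72 h treatment. Cells were fixed in 1% glutaraldehyde/PBS for 15 min and stained with 0.02% crystal violet for 30 min. After a PBS wash, dye was solubilized in 70% EtOH and read at A570 (ref 405 nm). IC50 reported; Taxol was the positive control.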

The term IC50 denotes the concentration at which inhibition is half-maximal. Low readings indicate inhibition by little substance, high ones a need for much substance. Consider `COc1cc(/C=C/C(=O)/C=C(O)/C=C/c2cc(OC)c(O)c([C@H]3C=C(C)[C@@H](O)C[C@@H]3[C@@H](C)CCC=C(C)C)c2)ccc1O` [TERPECURCUMIN H], for which the half-maximal inhibitory concentration (IC50) in the experiment with HepG2 was 54.6 µM; in the experiment on MDA-MB-231, 43.7 µM; in the experiment with A549, 84.3 µM.

For `COc1cc(/C=C/C(=O)/C=C(O)/C=C/c2ccc(O[C@]3(C)C=C[C@@H]([C@@H](C)CCC=C(C)C)C[C@@H]3O)c(OC)c2)ccc1O` [TERPECURCUMIN E], the results for the IC50 with HepG2, with MDA-MB-231 and with A549 were 35.9 µM, 84.1 µM and 41.4 µM, respectively.

For `COc1cc(/C=C/C(=O)CC(=O)/C=C/c2ccc(O)c(OC)c2)ccc1O` [CURCUMIN], the IC50 is 31.3 µM with HepG2, 37.8 µM in the experiment with MDA-MB-231 and 49.2 µM with A549.

Consider `COc1cc(/C=C/C(=O)/C=C(O)/C=C/c2cc(OC)c(O)c([C@H]3C=C(C)CC[C@@H]3[C@@H](C)CC(=O)C=C(C)C)c2)ccc1O` [TERPECURCUMIN I], for which the results for the IC50 in the experiment with HepG2, with MDA-MB-231 and in the experiment on A549 were 50.3 µM, 69.5 µM and 41.1 µM, respectively.

Regarding `O=C(/C=C/c1ccc(O)cc1)CC(=O)/C=C/c1ccc(O)cc1` [BISDEMETHOXYCURCUMIN], the IC50 in the experiment on HepG2 was 62.9 µM; with MDA-MB-231, 38.5 µM; with A549, 38.1 µM.

For the compound `CC(=O)O[C@H]1C(=O)[C@@]2(C)[C@H]([C@H](OC(=O)c3ccccc3)[C@]3(O)C[C@H](OC(=O)[C@H](O)[C@@H](NC(=O)c4ccccc4)c4ccccc4)C(C)=C1C3(C)C)[C@]1(OC(C)=O)CO[C@@H]1C[C@@H]2O` [PACLITAXEL], the values for the IC50 with HepG2, with MDA-MB-231 and with A549 were 0.054 µM, 0.052 µM and 0.056 µM, respectively.

`COc1cc(/C=C/C(=O)/C=C(O)/C=C/c2ccc(O[C@]3(C)C=C[C@@H]([C@@H](C)CC(=O)C=C(C)C)C[C@@H]3O)cc2)ccc1O` [TERPECURCUMIN G]: the IC50 in the experiment on HepG2 worked out at 17.1 µM; with MDA-MB-231 it was 15.9 µM; in the experiment on A549, 14.5 µM.

`COc1cc(/C=C/C(=O)/C=C(O)/C=C/c2ccc(O[C@H]3C[C@H]([C@@H](C)CCC=C(C)C)[C@@H](O)C=C3C)c(OC)c2)ccc1O` [TERPECURCUMIN B]: the results for the IC50 in the experiment with HepG2, in the experiment on MDA-MB-231 and in the experiment on A549 were 64.1 µM, 74.9 µM and 61.9 µM, respectively.

Turning to `COc1cc(/C=C/C(O)=C/C(=O)/C=C/c2ccc(O)cc2)ccc1O` [DEMETHOXYCURCUMIN], the IC50 in the experiment on HepG2 amounted to 58.1 µM; in the experiment with MDA-MB-231 it was 44.3 µM; in the experiment on A549, 38.1 µM.

As for `COc1cc(/C=C/C(=O)/C=C(O)/C=C/c2ccc(O[C@H]3C=C(C)[C@@H](O)C[C@@H]3[C@@H](C)CC(=O)C=C(C)C)c(OC)c2)ccc1O` [BISABOLOCURCUMIN ETHER], the IC50 with HepG2 stood at 15.4 µM; with MDA-MB-231, 10.6 µM; in the experiment with A549, 16.1 µM.

On to `COc1cc(/C=C/C(=O)/C=C(O)/C=C/c2ccc(O[C@H]3C[C@H]([C@@H](C)CC(=O)C=C(C)C)C=C[C@@]3(C)O)c(OC)c2)ccc1O` [TERPECURCUMIN D], for which the IC50 in the experiment on HepG2 amounted to 18.3 µM; in the experiment on MDA-MB-231 it was 15.9 µM; with A549, 14.3 µM.

Take `CC(C)=CC(=O)C[C@H](C)[C@H]1C[C@H](O)C(C)=C[C@@H]1Oc1ccc(/C=C/C(O)=C/C(=O)/C=C/c2ccc(O)cc2)cc1` [DIDEMETHOXYBISABOLOCURCUMIN ETHER]: the results for the IC50 with HepG2, in the experiment on MDA-MB-231 and with A549 were 22.7 µM, 30.8 µM and 27.4 µM, respectively.

Consider `COc1cc(/C=C/C(=O)/C=C(O)/C=C/c2ccc(O[C@H]3C[C@H]([C@@H](C)CCC=C(C)C)C=C[C@@]3(C)O)c(OC)c2)ccc1O` [TERPECURCUMIN C], for which the IC50 in the experiment on HepG2 is 29.5 µM; with MDA-MB-231, 24.6 µM; with A549, 35 µM.

In the case of `COc1cc(/C=C/C(=O)/C=C(O)/C=C/c2ccc(O[C@H]3C=C(C)[C@@H](O)C[C@@H]3[C@@H](C)CCC=C(C)C)c(OC)c2)ccc1O` [TERPECURCUMIN A], the IC50 stood at 25 µM in the experiment on HepG2, 27.3 µM in the experiment on MDA-MB-231 and 30.6 µM in the experiment on A549.

On to `COc1cc(/C=C/C(O)=C/C(=O)/C=C/c2ccc(O)cc2)ccc1O[C@H]1C=C(C)[C@@H](O)C[C@@H]1[C@@H](C)CC(=O)C=C(C)C` [DEMETHOXYBISABOLOCURCUMIN ETHER], for which the IC50 was 13 µM with HepG2, 10.3 µM in the experiment on MDA-MB-231 and 16.6 µM in the experiment with A549.

On to `COc1cc(/C=C/C(=O)/C=C(O)/C=C/c2ccc(O[C@]3(C)C=C[C@@H]([C@@H](C)CC(=O)C=C(C)C)C[C@@H]3O)c(OC)c2)ccc1O` [TERPECURCUMIN F], for which the half-maximal inhibitory concentration (IC50) in the experiment on HepG2 stood at 15.7 µM; with MDA-MB-231, 19.4 µM; with A549 it was 15.2 µM.

Source of the values: ChEMBL document CHEMBL2203075, “Terpecurcumins A-I from the rhizomes of Curcuma longa: absolute configuration and cytotoxic activity” (J Nat Prod, 2012).
